Measurements published in ChEMBL document CHEMBL1152271, “Interrogating the bioactive pharmacophore of the latrunculin chemotype by investigating the metabolites of two taxonomically unrelated sponges” (J Med Chem, 2008).
Calls of active or inactive are those of the source. The rule behind the calls is not given here.

How the values were obtained:
MDA-MB-435 [1] = assay: Cytotoxicity against human MDA-MB-435 cells 48 hrs by SRB assay; format: functional, cell-based; settings: MDA-MB-435, 48 h
HCT-116 = assay: Cytotoxicity against human HCT116 cells after 3 days by trypan blue assay; format: functional, cell-based; settings: HCT-116, 72 h
A10 [2] = assay: Disruption of microfilament in rat A10 cells at 5 uM after 18 hrs using DAPI staining by fluorescence microscopy
MC-38 [3] = assay: Cytotoxicity against mouse Colon 38 cells at 1.9 uM by disk diffusion soft agar colony formation assay; format: functional; settings: read-out: IZ
Summary of the method: (§1)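 Soft agar disk diffusion colony formation assay with murine colon 38 cells, run alongside murine L1210 and CFU-GM. Compound adsorbed onto a disk at similar loadings across compounds. Read-out is the zone of inhibition (Z) in mm. Full method described previously.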

MDA-MB-435 [4] = assay: Ratio of IC50 for human MDA-MB-435 cells to IC50 for human HCT116 cells; format: functional
A10 [5] = assay: Disruption of microfilament in rat A10 cells at 9 uM after 18 hrs using DAPI staining by fluorescence microscopy; format: functional, cell-based
MC-38 [6] = assay: Cytotoxicity against mouse Colon 38 cells at 1.1 uM by disk diffusion soft agar colony formation assay; format: functional; settings: read-out: IZ
Summary of the method: (§2)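 Disk diffusion soft-agar colony formation assay with murine colon 38 cells. The compound is adsorbed onto a disk at a concentration similar to the other compounds tested. The read-out is the zone of inhibition (Z), recorded in mm.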

MC-38 [7] = assay: Cytotoxicity against mouse Colon 38 cells at 3.5 uM by disk diffusion soft agar colony formation assay; format: functional; settings: read-out: IZ; summary of the method: as §2
MC-38 [8] = assay: Cytotoxicity against mouse Colon 38 cells at 5.1 uM by disk diffusion soft agar colony formation assay; format: functional; settings: read-out: IZ; summary of the method: as §1
MC-38 [9] = assay: Cytotoxicity against mouse Colon 38 cells at 4.0 uM by disk diffusion soft agar colony formation assay; format: functional; settings: read-out: IZ; summary of the method: as §2

| Structure (SMILES) | IC50 (MDA-MB-435 [1]) [µM] | IC50 (HCT-116) [µM] | Activity (A10 [2]) | zone of inhibition at 1.9 µM (MC-38 [3]) [mm] | Ratio IC50 (MDA-MB-435 [4]) | Activity (A10 [5]) | zone of inhibition at 1.1 µM (MC-38 [6]) [mm] | zone of inhibition at 3.5 µM (MC-38 [7]) [mm] | zone of inhibition at 5.1 µM (MC-38 [8]) [mm] | zone of inhibition at 4 µM (MC-38 [9]) [mm] |
| --- | --- | --- | --- | --- | --- | --- | --- | --- | --- | --- |
| C/C1=C/C(=O)O[C@@H]2C[C@@H](CC[C@H](C)/C=C\C=C\CC1)O[C@@](O)([C@@H]1CSC(=O)N1)C2 [LATRUNCULIN A] | 2.8 | 1.1 | Active | 9 | 2.5 |  |  |  |  |  |
| C/C1=C/C(=O)O[C@@H]2C[C@@H](CC[C@H](C)C(=O)/C=C/C(O)CC1)O[C@@](O)([C@@H]1CSC(=O)N1)C2 (some centres undefined) | 30.5 | > 53 |  |  | <0.6 | inactive |  |  |  |  |
| C/C1=C/C(=O)O[C@@H]2C[C@@H](CC[C@H](C)/C=C\CC1)O[C@@](O)([C@H]1CSC(=O)N1)C2 [16-EPI-LATRUNCULIN B] | 17 | 38 | Active |  | 0.5 |  |  |  |  |  |
| C/C1=C/C(=O)O[C@@H]2C[C@@H](CC[C@H](C)/C=C\CC(=O)CC1)O[C@@](O)([C@@H]1CSC(=O)N1)C2 [LATRUNCULONE B] | 1 | 0.92 | Active |  | 1.1 |  | 19.5 |  |  |  |
| CO[C@]1([C@@H]2CSC(=O)N2)C[C@H]2C[C@@H](CC[C@H](C)/C=C\CC/C(C)=C\C(=O)O2)O1 [15-METHOXYLATRUNCULIN B] | 29.7 | 49 | inactive |  | 0.6 |  |  |  |  |  |
| C/C1=C/C(=O)O[C@@H]2C[C@@H](CC[C@H](C)/C=C\[C@H](O)[C@H](O)CC1)O[C@@](O)([C@@H]1CSC(=O)N1)C2 [LATRUNCULOL C] | 11.9 | > 53 | Active |  | <0.2 |  |  |  |  |  |
| C/C1=C/C(=O)O[C@@H]2C[C@@H](CC[C@H](C)/C=C\[C@H](O)[C@@H](O)CC1)O[C@@](O)([C@H]1CSC(=O)N1)C2 [18-EPI-LATRUNCULOL A] | > 50 | 5.5 | inactive |  | >9.1 |  |  | 17 |  |  |
| CO[C@H]1/C=C\[C@@H](C)CC[C@@H]2C[C@H](C[C@](O)([C@@H]3CSC(=O)N3)O2)OC(=O)/C=C(/C)CC[C@@H]1O [LATRUNCULOL B] | 4 | 2.1 | Active |  | 1.9 |  | 19.5 |  |  |  |
| C/C(=C/C(=O)O)CC/C=C\[C@@H](C)CC[C@@H]1CC=CC(=O)O1 [LATRUNCULEIC ACID] | 26.1 | 48 | inactive |  | 0.5 |  |  |  |  |  |
| C/C1=C/C(=O)O[C@@H]2C[C@@H](CC[C@H](C)/C=C\[C@H](O)[C@@H](O)CC1)O[C@@](O)([C@@H]1CSC(=O)N1)C2 [LATRUNCULOL A] | 2.1 | 0.48 | Active |  | 4.4 |  | 23.5 |  |  |  |
| C/C1=C/C(=O)O[C@@H]2C[C@@H](CC[C@H](C)/C=C\CC1)O[C@@](O)([C@@H]1CSC(=O)N1)C2 [LATRUNCULIN B] | 4.8 | 7.1 | Active |  | 0.7 |  |  |  | 13 |  |
| C/C1=C/C(=O)O[C@@H]2C[C@@H](CC[C@H](C)/C=C\[C@@H]3OC(C)(C)O[C@H]3CC1)O[C@@](O)([C@@H]1CSC(=O)N1)C2 | 7.9 | 5.1 | Active |  | 1.5 |  |  |  |  | 21 |
| C/C1=C/C(=O)O[C@@H](CC(O)[C@@H]2CSC(=O)N2)C[C@H](O)CC[C@H](C)/C=C\CC1 (some centres undefined) [LATRUNCULIN C] | 34.3 | > 100 | inactive |  | <0.3 |  |  |  |  |  |
